Measured values taken from ChEMBL document CHEMBL4396895, “Identification and Optimization of Novel Cathepsin C Inhibitors Derived from EGFR Inhibitors” (J Med Chem, 2019).

Test system: Mus musculus
Experiment: In vivo inhibition of CatC in po dosed C57BL/6 mouse blood assessed as reduction in proteinase 3 activation administered twice daily for 6 days using aminobenzoyl-Val-Ala-Asp-Cys-Ala-Asp-Gln-ethylenediamine 2,4-dinitrophenyl as substrate measured up to 90 mins by fluorescence assay
Format: functional, organism-based
In short: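 C57BL/6 mice (20−25 g; n = 10 per group) received oral doses twice daily at 6.7, 20 or 60 mg/kg for 6 days. The vehicle group got 0.5% Methocel and 0.1% Tween-80 in 100 mM citrate buffer, pH 3. Blood was drawn by eye puncture 14 h after the last dose. Bone marrow was flushed from femurs and tibias with ice-cold RPMI 1640. Cells were lysed in 50 mM Tris pH 7.4, 750 mM NaCl, 1% Triton X-100, sonicated on ice and stored at −80 °C. Lysates were diluted by protein content, with blood diluted 5-fold more than marrow. Kinetics were followed for up to 90 min. Results are % of the vehicle mean.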

C=CC(=O)Nc1cc(Oc2nc(Nc3ccc(N4CCN(C)CC4)cc3OC)ccc2N2CCCCC2)ccc1C
inhibition: Dose-dependent effect
